Results reported in ChEMBL document CHEMBL1126114, “A novel orally active inhibitor of IL-1 generation: synthesis and structure-activity relationships of 3-(4-hydroxy-1-naphthalenyl)-2-propenoic acid derivatives” (J Med Chem, 1992).
“And” between values parts separate entries of the source, which are not always exact repeats. Identical values can stand only once.

What was measured:
Rattus norvegicus [1] = assay: Inhibitory activity against IL-1 on CMC-LPS air-pouch model at 25 mg/Kg by oral administration; type: functional
Summary of the method: (§1)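 Rat CMC-LPS air pouch: air s.c., 2% CMC-Na 24 h later, LPS 5 ng 24 h after that. Compound given orally in 0.5% methyl cellulose 2 h before LPS. Exudate collected at 4 h; IL-1 (extra- plus intracellular) read by LAF assay against a recombinant human IL-1α curve.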

Rattus norvegicus [2] = assay: The compound was tested for Granuloma generation on CMC-LPS air-pouch model at 25 mg/Kg by oral administration; type: functional
Summary of the method: (§2)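 Rat CMC-LPS air pouch (air, 2% CMC-Na, then LPS 5 ng). Oral dosing in 0.5% methyl cellulose 2 h before LPS. Granuloma wet weight determined 5 days after LPS; % inhibition versus control, with an LPS-free group included.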

Rattus norvegicus [3] = assay: Activity against arthritis on adjuvant-untreated paw in rats at 100 mg/Kg by oral administration; type: functional
Summary of the method: (§3)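 Adjuvant arthritis in rats; drug given orally once daily from the first day of adjuvant treatment. Swelling of the adjuvant-untreated paw measured by plethysmometer on day 15 after adjuvant; % inhibition versus control. Mean ± SEM of 6–10 animals; significance versus control.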

Rattus norvegicus [4] = assay: Inhibitory activity against Granuloma on CMC-LPS air-pouch model at 200 mg/Kg by oral administration; type: functional; summary of the method: as §2
Rattus norvegicus [5] = assay: Inhibitory activity against IL-1 on CMC-LPS air-pouch model at 50 mg/Kg by oral administration; type: functional; summary of the method: as §1
Rattus norvegicus [6] = assay: Inhibitory activity against PGE-2 on CMC-LPS air-pouch model at 100 mg/Kg by oral administration; type: functional
Summary of the method: (§4)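 Rat CMC-LPS air pouch (air, 2% CMC-Na, then LPS 5 ng). Oral dosing in 0.5% methyl cellulose 2 h before LPS. PGE2 in the exudate supernatant collected 4 h after LPS, measured by radioimmunoassay.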

Rattus norvegicus [7] = assay: Activity against arthritis on adjuvant-untreated paw in rats at 12.5 mg/Kg by oral administration; type: functional; summary of the method: as §3
Rattus norvegicus [8] = assay: The compound was tested for PGE-2 generation on CMC-LPS air-pouch model at 12.5 mg/Kg by oral administration; type: functional, organism-based
Summary of the method: (§5)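 Rat dorsal air pouch: CMC-Na (2% w/v, 6 mL) injected 24 h after the air, LPS (5 ng) 24 h after that. Oral dosing as a suspension in 0.5% methyl cellulose 2 h before LPS. Exudate sampled 4 h post-LPS; PGE2 in the exudate supernatant measured by radioimmunoassay. Percent inhibition versus control; five animals per group.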

Rattus norvegicus [9] = assay: The compound was tested for Granuloma generation on CMC-LPS air-pouch model at 100 mg/Kg by oral administration; type: functional; summary of the method: as §2
Rattus norvegicus [10] = assay: Inhibitory activity against IL-1 on CMC-LPS air-pouch model at 12.5 mg/Kg by oral administration; type: functional; summary of the method: as §1
Rattus norvegicus [11] = assay: Activity against arthritis on adjuvant-untreated paw in rats at 50 mg/Kg by oral administration; type: functional; summary of the method: as §3
Rattus norvegicus [12] = assay: % inhibition against arthritis on adjuvant-untreated paw in rats at 50 mg/Kg by oral administration; type: functional; summary of the method: as §3
Rattus norvegicus [13] = assay: % inhibition against arthritis on adjuvant-untreated paw in rats at 12.5 mg/Kg by oral administration; type: functional; summary of the method: as §3
Rattus norvegicus [14] = assay: The compound was tested for PGE-2 generation on CMC-LPS air-pouch model at 200 mg/Kg by oral administration; type: functional, organism-based; summary of the method: as §5
Rattus norvegicus [15] = assay: In vivo percent inhibition of IL-1 generation in rat CMC-LPS air pouch model at 100 uM concentration (local administration); type: functional
Summary of the method: (§6)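 Rat air pouch: 10 mL air s.c. into the dorsum, 2% CMC-Na in saline 24 h later, then LPS 5 ng 24 h after CMC. Compound given locally in 5% EtOH-RPMI with 30% autologous serum, 100 μM final in exudate, at 30 min before and just before LPS. Exudate IL-1 (extra- plus intracellular) read by LAF at 4 h. n=5; % inhibition ± SEM.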

Rattus norvegicus [16] = assay: The compound was tested for IL-1 generation on CMC-LPS air-pouch model at 25 mg/Kg by oral administration; type: functional, organism-based
Summary of the method: (§7)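 Rats got 10 mL subcutaneous dorsal air, then 6 mL sterile 2% (w/v) CMC-Na in saline into the pouch 24 h later, then 5 ng LPS in 0.5 mL saline 24 h after that. Compound given orally as a suspension in 0.5% methyl cellulose 2 h before LPS. Exudate collected 4 h after LPS. Extra- plus intracellular IL-1 measured by LAF assay against a human recombinant IL-1α curve. Percent inhibition versus control; five rats per group.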

Rattus norvegicus [17] = assay: Inhibitory activity against Granuloma on CMC-LPS air-pouch model at 50 mg/Kg by oral administration; type: functional; summary of the method: as §2
Rattus norvegicus [18] = assay: Inhibitory activity against PGE-2 on CMC-LPS air-pouch model at 50 mg/Kg by oral administration; type: functional; summary of the method: as §4
Rattus norvegicus [19] = assay: The compound was tested for PGE-2 generation on CMC-LPS air-pouch model at 25 mg/Kg by oral administration; type: functional, organism-based; summary of the method: as §5
Rattus norvegicus [20] = assay: The compound was tested for PGE-2 generation on CMC-LPS air-pouch model at 50 mg/Kg by oral administration; type: functional, organism-based; summary of the method: as §5
Rattus norvegicus [21] = assay: The compound was tested for Granuloma generation on CMC-LPS air-pouch model at 200 mg/Kg by oral administration; type: functional; summary of the method: as §2
Rattus norvegicus [22] = assay: % inhibition against arthritis on adjuvant-untreated paw in rats at 100 mg/Kg by oral administration; type: functional; summary of the method: as §3
Rattus norvegicus [23] = assay: Inhibitory activity against Granuloma on CMC-LPS air-pouch model at 25 mg/Kg by oral administration; type: functional; summary of the method: as §2
Rattus norvegicus [24] = assay: The compound was tested for PGE-2 generation on CMC-LPS air-pouch model at 100 mg/Kg by oral administration; type: functional, organism-based; summary of the method: as §5
Rattus norvegicus [25] = assay: Inhibitory activity against Granuloma on CMC-LPS air-pouch model at 12.5 mg/Kg by oral administration; type: functional; summary of the method: as §2
Rattus norvegicus [26] = assay: Activity against arthritis on adjuvant-untreated paw in rats at 25 mg/Kg by oral administration; type: functional; summary of the method: as §3
Rattus norvegicus [27] = assay: % inhibition against arthritis on adjuvant-untreated paw in rats at 25 mg/Kg by oral administration; type: functional; summary of the method: as §3
Rattus norvegicus [28] = assay: The compound was tested for Granuloma generation on CMC-LPS air-pouch model at 12.5 mg/Kg by oral administration; type: functional; summary of the method: as §2
Rattus norvegicus [29] = assay: Inhibitory activity against Granuloma on CMC-LPS air-pouch model at 100 mg/Kg by oral administration; type: functional; summary of the method: as §2
Rattus norvegicus [30] = assay: The compound was tested for Granuloma generation on CMC-LPS air-pouch model at 50 mg/Kg by oral administration; type: functional; summary of the method: as §2
Rattus norvegicus [31] = assay: Compound was evaluated in vivo for the percent inhibition of IL-1 generation in rat CMC-LPS air pouch model at 50 mg/Kg concentration (oral administration); type: functional; summary of the method: as §1
Rattus norvegicus [32] = assay: Inhibitory activity against PGE-2 on CMC-LPS air-pouch model at 12.5 mg/Kg by oral administration; type: functional; summary of the method: as §4
Rattus norvegicus [33] = assay: Inhibitory activity against IL-1 on CMC-LPS air-pouch model at 100 mg/Kg by oral administration; type: functional; summary of the method: as §1
Rattus norvegicus [34] = assay: Inhibitory activity against PGE-2 on CMC-LPS air-pouch model at 25 mg/Kg by oral administration; type: functional; summary of the method: as §4
Rattus norvegicus [35] = assay: The compound was tested for IL-1 generation on CMC-LPS air-pouch model at 12.5 mg/Kg by oral administration; type: functional, organism-based; summary of the method: as §7
Rattus norvegicus [36] = assay: Inhibitory activity against IL-1 on CMC-LPS air-pouch model at 200 mg/Kg by oral administration; type: functional; summary of the method: as §1
Rattus norvegicus [37] = assay: Inhibitory activity against PGE-2 on CMC-LPS air-pouch model at 200 mg/Kg by oral administration; type: functional; summary of the method: as §4
Rattus norvegicus [38] = assay: Compound was evaluated in vivo for the percent inhibition of IL-1 generation in rat CMC-LPS air pouch model at 100 uM concentration; type: functional; summary of the method: as §6
Homo sapiens = organism: Homo sapiens; assay: In vitro inhibitory activity against IL-1 generation by using human monocyte; type: functional
Summary of the method: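 Healthy-donor peripheral mononuclear cells, adhered 1.5 h in RPMI 1640 with 10% heat-inactivated autologous serum. Adherent monocytes then stimulated with LPS 1 μg/mL for 16–18 h in 1% autologous serum with 0.1% ethanol, ± drug. Extra- plus intracellular IL-1 read by LAF assay against a recombinant human IL-1β curve. IC50 by least squares; mean of ≥2 experiments.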

Rattus norvegicus [39] = organism: Rattus norvegicus; assay: In vitro inhibitory activity against IL-1 generation by using rat exudated macrophages; type: functional
Summary of the method: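 Fisher rat peritoneal exudate cells collected 4 days after i.p. 2.5% glycogen. Cells adhered 1.5 h at 37 °C in 1% normal rat serum. Adherent macrophages stimulated with LPS 1 ng/mL for 4 h ± compound. Intracellular IL-1 read by LAF assay against a recombinant human IL-1α curve. IC50 by least squares; mean of duplicates.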

**Q.** How did the inhibition in vivo at 25 mg/kg (Rattus norvegicus [1]) turn out when `CCc1cccc2c(/C=C(/C)C(=O)O)cc(OC)c(O)c12` was run?
**A.** 40%

**Q.** And the Wet weight (Rattus norvegicus [2])?
**A.** 1.61 g

**Q.** And the Swelling (Rattus norvegicus [3])?
**A.** 26.8%

**Q.** And the inhibition in vivo at 200 mg/kg (Rattus norvegicus [4])?
**A.** 87%

**Q.** And the inhibition in vivo at 50 mg/kg (Rattus norvegicus [5])?
**A.** 65%

**Q.** And the inhibition in vivo at 100 mg/kg (Rattus norvegicus [6])?
**A.** 91%

**Q.** What about the Swelling (Rattus norvegicus [7]) of the same compound?
**A.** 44.1%

**Q.** What about the Concentration (Rattus norvegicus [8]) of the same compound?
**A.** 5.9 ng/mL

**Q.** And the Wet weight (Rattus norvegicus [9])?
**A.** 1.25 g

**Q.** What about the inhibition in vivo at 12.5 mg/kg (Rattus norvegicus [10]) of the same compound?
**A.** < 25%

**Q.** And the Swelling (Rattus norvegicus [11])?
**A.** 33.8%

**Q.** What about the inhibition in vivo at 50 mg/kg (Rattus norvegicus [12]) of the same compound?
**A.** 38.8%

**Q.** And the inhibition in vivo at 12.5 mg/kg (Rattus norvegicus [13])?
**A.** 20.1%

**Q.** What about the Concentration (Rattus norvegicus [14]) of the same compound?
**A.** 0.9 ng/mL

**Q.** What about the Inhibition (Rattus norvegicus [15]) of the same compound?
**A.** 94% and 91%

**Q.** What about the Concentration (Rattus norvegicus [16]) of the same compound?
**A.** 1030 U/mL

**Q.** What about the inhibition in vivo at 50 mg/kg (Rattus norvegicus [17]) of the same compound?
**A.** 49%

**Q.** What about the inhibition in vivo at 50 mg/kg (Rattus norvegicus [18]) of the same compound?
**A.** 68%

**Q.** And the Concentration (Rattus norvegicus [19])?
**A.** 5.2 ng/mL

**Q.** What about the Concentration (Rattus norvegicus [20]) of the same compound?
**A.** 2.9 ng/mL

**Q.** What about the Wet weight (Rattus norvegicus [21]) of the same compound?
**A.** 1.16 g

**Q.** What about the inhibition in vivo at 100 mg/kg (Rattus norvegicus [22]) of the same compound?
**A.** 51.4%

**Q.** And the inhibition in vivo at 25 mg/kg (Rattus norvegicus [23])?
**A.** 37%

**Q.** And the Concentration (Rattus norvegicus [24])?
**A.** 0.8 ng/mL

**Q.** What about the inhibition in vivo at 12.5 mg/kg (Rattus norvegicus [25]) of the same compound?
**A.** < 25%

**Q.** And the Swelling (Rattus norvegicus [26])?
**A.** 36.4%

**Q.** And the inhibition in vivo at 25 mg/kg (Rattus norvegicus [27])?
**A.** 34.1%

**Q.** What about the Wet weight (Rattus norvegicus [28]) of the same compound?
**A.** 1.93 g

**Q.** And the inhibition in vivo at 100 mg/kg (Rattus norvegicus [29])?
**A.** 76%

**Q.** And the Wet weight (Rattus norvegicus [30])?
**A.** 1.49 g

**Q.** And the inhibition in vivo at 50 mg/kg (Rattus norvegicus [31])?
**A.** 65%

**Q.** And the inhibition in vivo at 12.5 mg/kg (Rattus norvegicus [32])?
**A.** 35%

**Q.** And the inhibition in vivo at 100 mg/kg (Rattus norvegicus [33])?
**A.** 84%

**Q.** And the inhibition in vivo at 25 mg/kg (Rattus norvegicus [34])?
**A.** 43%

**Q.** And the Concentration (Rattus norvegicus [35])?
**A.** 1290 U/mL

**Q.** And the inhibition in vivo at 200 mg/kg (Rattus norvegicus [36])?
**A.** 91%

**Q.** What about the inhibition in vivo at 200 mg/kg (Rattus norvegicus [37]) of the same compound?
**A.** 90%

**Q.** Which results are given for `CCc1cccc2c(/C=C/C(=O)O)cc(Cl)c(O)c12`?
**A.** Inhibition (Rattus norvegicus [38]): <25%; IC50 (Homo sapiens): 5.4 µM; IC50 (Rattus norvegicus [39]): 6 µM
